Experiments:
[1] = target: Serine/threonine-protein kinase Nek5 (Homo sapiens) (UniProt Q6P3R8); assay: Inhibition of wild-type human partial length NEK5 (M1 to M279 residues) expressed in Escherichia coli BL21 assessed as residual activity at 1000 nM after 30 mins by Kinomescan method relative to control
[2] = target: Aurora kinase A (Homo sapiens) (UniProt O14965); assay: Inhibition of wild-type human partial length AURKA (E122 to K401 residues) expressed in HEK293 cells assessed as residual activity at 1000 nM after 30 mins by Kinomescan method relative to control; type: cell-based
[3] = target: Protein kinase C theta type (Homo sapiens) (UniProt Q04759); assay: Inhibition of wild-type human partial length PRKCQ (L350 to S706 residues) expressed in Escherichia coli BL21 assessed as residual activity at 1000 nM after 30 mins by Kinomescan method relative to control
[4] = test system: Phosphatidylinositol 4,5-bisphosphate 3-kinase catalytic subunit alpha isoform (Homo sapiens), P42336 [H1047Y]; assay: Inhibition of human partial length PIK3CA H1047Y mutant (R108 to N1068 residues) expressed in HEK293 cells assessed as residual activity at 1000 nM after 30 mins by Kinomescan method relative to control; type: cell-based
Method in brief: (§1)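 KINOMEscan binding panel of 456 kinases, with the test compound at a single concentration of 1 µM. Read-out is Percent Control.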

[5] = target: Dual specificity mitogen-activated protein kinase kinase 6 (Homo sapiens) (UniProt P52564); assay: Inhibition of wild-type human partial length MEK6 (K36 to D334 residues) expressed in Escherichia coli BL21 assessed as residual activity at 1000 nM after 30 mins by Kinomescan method relative to control
[6] = target: Serine/threonine-protein kinase pim-3 (Homo sapiens) (UniProt Q86V86); assay: Inhibition of wild-type human partial length PIM3 (G16 to A317 residues) expressed in Escherichia coli BL21 assessed as residual activity at 1000 nM after 30 mins by Kinomescan method relative to control
[7] = target: Serine/threonine-protein kinase PAK 4 (Homo sapiens) (UniProt O96013); assay: Inhibition of wild-type human partial length PAK4 (Q144 to R438 residues) expressed in Escherichia coli BL21 assessed as residual activity at 1000 nM after 30 mins by Kinomescan method relative to control
[8] = target: Serine/threonine-protein kinase/endoribonuclease IRE1 (Homo sapiens) (UniProt O75460); assay: Inhibition of wild-type human partial length ERN1 (S551 to E852 residues) expressed in HEK293 cells assessed as residual activity at 1000 nM after 30 mins by Kinomescan method relative to control; type: cell-based
[9] = test system: Tyrosine-protein kinase ABL1 (Homo sapiens), P00519 [Q252H]; assay: Inhibition of human non-phosphorylated ABL1 Q252H mutant (S229 to K512 residues) expressed in HEK293 cells assessed as residual activity at 1000 nM after 30 mins by Kinomescan method relative to control; type: cell-based; method in brief: as §1
[10] = target: Serine/threonine-protein kinase D2 (Homo sapiens) (UniProt Q9BZL6); assay: Inhibition of wild-type human partial length PRKD2 (A519 to E838 residues) expressed in Escherichia coli BL21 assessed as residual activity at 1000 nM after 30 mins by Kinomescan method relative to control
[11] = target: Cyclin-dependent kinase 11B (Homo sapiens) (UniProt P21127); assay: Inhibition of wild-type human partial length CDK11 (M1 to N360 residues) expressed in Escherichia coli BL21 assessed as residual activity at 1000 nM after […] by Kinomescan method relative to control
[12] = target: Mitogen-activated protein kinase 13 (Homo sapiens) (UniProt O15264); assay: Inhibition of wild-type human full length p38-delta (M1 to L365 residues) expressed in Escherichia coli BL21 assessed as residual activity at 1000 nM after 30 mins by Kinomescan method relative to control
[13] = target: Mitogen-activated protein kinase kinase kinase 4 (Homo sapiens) (UniProt Q9Y6R4); assay: Inhibition of wild-type human partial length MAP3K4 (G1319 to E1608 residues) expressed in Escherichia coli BL21 assessed as residual activity at 1000 nM after 30 mins by Kinomescan method relative to control
[14] = target: Cyclin-dependent kinase 3 (Homo sapiens) (UniProt Q00526); assay: Inhibition of wild-type human full length CDK3 (M1 to H305 residues) expressed in Escherichia coli BL21 assessed as residual activity at 1000 nM after 30 mins by Kinomescan method relative to control
Method in brief: (§2)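 Single-point screen at a fixed 1 µM, run within a 456-kinase DiscoveRx KINOMEscan panel. Each kinase's read-out is Percent Control, i.e. signal relative to a control without compound. Hits were scored by a Percent Control < 35 cut-off, and an S(35) selectivity score was calculated across the non-mutant kinases.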

[15] = target: Serine/threonine-protein kinase DCLK1 (Homo sapiens) (UniProt O15075); assay: Inhibition of wild-type human partial length DCAMKL1 (L270 to A662 residues) expressed in HEK293 cells assessed as residual activity at 1000 nM after 30 mins by Kinomescan method relative to control; type: cell-based
[16] = target: Casein kinase II subunit alpha' (Homo sapiens) (UniProt P19784); assay: Inhibition of wild-type human full length CSNK2A2 (M1 to R350 residues) expressed in HEK293 cells assessed as residual activity at 1000 nM after 30 mins by Kinomescan method relative to control; type: cell-based; method in brief: as §2
[17] = target: Serine/threonine-protein kinase RIO3 (Homo sapiens) (UniProt O14730); assay: Inhibition of wild-type human full length RIOK3 (M1 to E519 residues) expressed in Escherichia coli BL21 assessed as residual activity at 1000 nM after 30 mins by Kinomescan method relative to control
[18] = test system: Tyrosine-protein kinase ABL1 (Homo sapiens), P00519 [H396P]; assay: Inhibition of human phosphorylated ABL1 H396P mutant (S229 to K512 residues) expressed in HEK293 cells assessed as residual activity at 1000 nM after 30 mins by Kinomescan method relative to control; type: cell-based; method in brief: as §2
[19] = target: Phosphatidylinositol 4,5-bisphosphate 3-kinase catalytic subunit alpha isoform (Homo sapiens) (UniProt P42336); assay: Inhibition of wild-type human partial length PIK3CA (R108 to N1068 residues) expressed in HEK293 cells assessed as residual activity at 1000 nM after 30 mins by Kinomescan method relative to control; type: cell-based
[20] = target: Serine/threonine-protein kinase DCLK2 (Homo sapiens) (UniProt Q8N568); assay: Inhibition of wild-type human partial length DCAMKL2 (K273 to V664 residues) expressed in Escherichia coli BL21 assessed as residual activity at 1000 nM after 30 mins by Kinomescan method relative to control
[21] = target: Fibroblast growth factor receptor 4 (Homo sapiens, UniProt P22455); assay: Inhibition of human recombinant His-tagged FGFR4 cytoplasmic domain ([…] residues) expressed in baculovirus using Tyr-4 peptide after 1 hr by FRET-based Z'-Lyte assay

Q: What does the source list for COc1cc(OC)c(Cl)c(N2Cc3cnc(Nc4ccc(F)cc4)nc3N(C3CCN(C(=O)/C=C/CN(C)C)CC3)C2=O)c1Cl?
A: Activity [1]: 14%; Activity [2]: 100%; Activity [3]: 100%; Activity [4]: 100%; Activity [5]: 92%; Activity [6]: 100%; Activity [7]: 100%; Activity [8]: 100%; Activity [9]: 33%; Activity [10]: 98%; Activity [11]: 79%; Activity [12]: 90%; Activity [13]: 46%; Activity [14]: 97%; Activity [15]: 95%; Activity [16]: 100%; Activity [17]: 97%; Activity [18]: 42%; Activity [19]: 100%; Activity [20]: 73%; IC50 [21]: 78.1 nM

— ChEMBL document CHEMBL4043093, “2-Oxo-3, 4-dihydropyrimido[4, 5-d]pyrimidinyl derivatives as new irreversible pan fibroblast growth factor receptor (FGFR) inhibitors” (Eur J Med Chem, 2017)
